Assay results as given in paper PMC9898299 (Heliyon, 2023).

How the values were obtained:
U937 cells = assay: CellTiter-Glo Luminescent cell viability assay; assay type: cell-based, human; conditions: for inhibition at 25 µM / inhibition at 50 µM / inhibition at 100 µM / inhibition at 200 µM: Homo sapiens, U-937, 72 h, read-out: Percent inhibition at different concentrations of compounds (antiproliferative); for Percent inhibition at different concentrations of compounds (antiproliferative): U937 cells, 72 h, relative to Mitomycin C = 100%
Method in brief: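 Human myeloid leukaemia U937 cells exposed to a range of test compound concentrations for 72 h, with Mitomycin C as positive control and DMSO diluent as negative control. CellTiter-Glo reagent added at an equal volume to the medium, mixed 2 min for lysis, then held 10 min at room temperature before luminescence was read. Viability was computed as RLU test ×100/RLU control. Half-maximal inhibitory concentration was fitted from the dose series.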

[1] = LDH release cytotoxicity assay; assay type: cell-based; conditions: human, U937 cells
Method in brief: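 U937 cells were plated in 96-well format and given various test compound concentrations, with Triton X100 as positive cytotoxicity control, for 4 h at 37 °C. Plates were spun 5 min at 1000 RPM, and supernatant was moved to a fresh plate with LDH detection reagent for 10 min at room temperature in the dark. Optical density was then read, and half-maximal concentration was derived from the doses.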

Compound	inhibition at 25 µM (U937 cells) [%]	inhibition at 50 µM (U937 cells) [%]	inhibition at 100 µM (U937 cells) [%]	inhibition at 200 µM (U937 cells) [%]	inhibition at 4 h, 12.5 µM [1] [%]	inhibition at 4 h, 25 µM [1] [%]	inhibition at 4 h, 50 µM [1] [%]	inhibition at 4 h, 100 µM [1] [%]	Percent inhibition at different concentrations of compounds (antiproliferative) (U937 cells; 25 μM) [%]	Percent inhibition at different concentrations of compounds (antiproliferative) (U937 cells; 50 μM) [%]	Percent inhibition at different concentrations of compounds (antiproliferative) (U937 cells; 100 μM) [%]	Percent inhibition at different concentrations of compounds (antiproliferative) (U937 cells; 200 μM) [%]
COC(=O)COc1cccc(NC(=O)C2(c3ccccc3)CC2)c1 [Compound 8a, Methyl 2-(3-(1-phenylcyclopropane-1-carboxamido)phenoxy)acetate]	28	28	102	100	-1	2	2	1	–	–	–	–
COC(=O)COc1ccc(NC(=O)C2(c3ccccc3)CC2)cc1 [Compound 8b, Methyl 2-(4-(1-phenylcyclopropane-1-carboxamido)phenoxy)acetate]	41	44	102	101	-2	-3	-2	-2	–	–	–	–
COC(=O)COc1ccc(NC(=O)C2(c3ccccc3)CC2)c(C)c1 [Compound 8c, Methyl 2-(3-methyl-4-(1-phenylcyclopropane-1-carboxamido)phenoxy)acetate]	37	63	102	101	0	-1	0	-1	–	–	–	–
COC(=O)COc1ccc(NC(=O)C2(c3ccccc3)CC2)cc1Br [Compound 8d, Methyl 2-(2-bromo-4-(1-phenylcyclopropane-1-carboxamido)phenoxy)acetate]	15	24	100	101	-1	0	3	-3	–	–	–	–
COC(=O)COc1cccc(NC(=O)C2(c3cccc(C)c3)CC2)c1 [Compound 8e, Methyl 2-(3-(1-(m-tolyl)cyclopropane-1-carboxamido)phenoxy)acetate]	46	45	59	101	-3	-4	-1	-1	–	–	–	–
COC(=O)COc1ccc(NC(=O)C2(c3cccc(C)c3)CC2)cc1 [Compound 8f, Methyl 2-(4-(1-(m-tolyl)cyclopropane-1-carboxamido)phenoxy)acetate]	34	36	32	100	-1	-1	0	0	–	–	–	–
COC(=O)COc1ccc(NC(=O)C2(c3cccc(C)c3)CC2)c(C)c1 [Compound 8g, Methyl 2-(3-methyl-4-(1-(m-tolyl)cyclopropane-1-carboxamido)phenoxy)acetate]	18	25	89	100	0	0	1	0	–	–	–	–
COC(=O)COc1cccc(NC(=O)C2(c3ccc(OC)cc3)CC2)c1 [Compound 8h, Methyl 2-(3-(1-(4-methoxyphenyl)cyclopropane-1-carboxamido)phenoxy)acetate]	17	80	98	100	0	3	0	-2	–	–	–	–
COC(=O)COc1ccc(NC(=O)C2(c3ccc(OC)cc3)CC2)cc1 [Compound 8i, Methyl 2-(4-(1-(4-methoxyphenyl)cyclopropane-1-carboxamido)phenoxy)acetate]	28	38	80	101	-3	0	-2	-2	–	–	–	–
COC(=O)COc1ccc(NC(=O)C2(c3ccc(F)cc3)CC2)cc1 [Compound 8j, Methyl 2-(4-(1-(4-fluorophenyl)cyclopropane-1-carboxamido)phenoxy)acetate]	-12	39	76	101	0	-1	-2	-1	–	–	–	–
COC(=O)COc1ccc(NC(=O)C2(c3ccc(F)cc3)CC2)c(C)c1 [Compound 8k, Methyl 2-(4-(1-(4-fluorophenyl)cyclopropane-1-carboxamido)-3-methylphenoxy)acetate]	32	74	101	102	0	0	-1	4	–	–	–	–
COC(=O)COc1cccc(NC(=O)C2(c3ccc(Cl)cc3)CC2)c1 [Compound 8l, Methyl 2-(3-(1-(4-chlorophenyl)cyclopropane-1-carboxamido)phenoxy)acetate]	63	96	101	102	-1	-1	0	2	–	–	–	–
COC(=O)COc1ccc(NC(=O)C2(c3ccc(Cl)cc3)CC2)cc1 [Compound 8m, Methyl 2-(4-(1-(4-chlorophenyl)cyclopropane-1-carboxamido)phenoxy)acetate]	39	49	99	101	-1	1	1	0	–	–	–	–
COC(=O)COc1ccc(NC(=O)C2(c3ccc(Cl)cc3)CC2)c(C)c1 [Compound 8n, Methyl 2-(4-(1-(4-chlorophenyl)cyclopropane-1-carboxamido)-3-methylphenoxy)acetate]	28	33	101	101	0	-1	1	-1	–	–	–	–
COC(=O)COc1ccc(NC(=O)C2(c3ccc(Cl)cc3)CC2)cc1Br [Compound 8o, Methyl 2-(2-bromo-4-(1-(4-chlorophenyl)cyclopropane-1-carboxamido)phenoxy)acetate]	52	77	102	102	0	-2	-2	-4	–	–	–	–
COC(=O)COc1cccc(NC(=O)C2(c3cccc(Br)c3)CC2)c1 [Compound 8p, Methyl 2-(3-(1-(3-bromophenyl)cyclopropane-1-carboxamido)phenoxy)acetate]	37	60	101	102	0	-1	0	0	–	–	–	–
COC(=O)COc1ccc(NC(=O)C2(c3cccc(Br)c3)CC2)c(C)c1 [Compound 8r, Methyl 2-(4-(1-(3-bromophenyl)cyclopropane-1-carboxamido)-3-methylphenoxy)acetate]	27	84	100	101	-1	-1	1	-2	–	–	–	–
COC(=O)COc1ccc(NC(=O)C2(c3ccc(Cl)c(Cl)c3)CC2)cc1 [Compound 8s, Methyl 2-(4-(1-(3,4-dichlorophenyl)cyclopropane-1-carboxamido)phenoxy)acetate]	40	64	102	102	4	0	-1	0	–	–	–	–
Methyl 2-(4-(1-(3-bromophenyl)cyclopropane-1-carboxamido)-3-methylphenoxy)acetate [Compound 8q]	–	–	–	–	–	–	–	–	26	45	102	102
